Active and inactive are the calls of the source. No cut-off for these calls is given here.
Tests used:
[1] = Inhibition of bacterial VIM-1 (unknown origin) expressed in Escherichia coli EXPRESS BL21(DE3) assessed as inhibition constant by measuring rate of substrate hydrolysis by UV-visible spectrophotometry; set-up: species or system Bacteria
Procedure, shortened: (§1)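 Reporter-substrate assay with purified MBL (1–70 nM final) in 50 mM HEPES pH 7.5 at 30 °C. […] Inhibitor 0.5–1000 μM final. Ki derived from the v0/vi vs [I] slope assuming competitive inhibition, or from a Dixon plot. Ki given when inhibition >70%, otherwise % inhibition at 100 μM. Triplicate.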

[2] = Inhibition of bacterial VIM-4 (unknown origin) expressed in Escherichia coli EXPRESS BL21(DE3) assessed as inhibition constant by measuring rate of substrate hydrolysis by UV-visible spectrophotometry; set-up: species or system Bacteria; procedure, shortened: as §1
[3] = test system: Bacteria; assay: Inhibition of bacterial VIM-2 (unknown origin) expressed in Escherichia coli EXPRESS BL21(DE3) assessed as inhibition constant by measuring rate of substrate hydrolysis at 100 uM by UV-visible spectrophotometry relative to control; procedure, shortened: as §1
[4] = test system: Bacteria; assay: Inhibition of bacterial NDM-1 (unknown origin) expressed in Escherichia coli EXPRESS BL21(DE3) assessed as inhibition constant by measuring rate of substrate hydrolysis at 100 uM by UV-visible spectrophotometry relative to control; procedure, shortened: as §1
[5] = test system: Bacteria; assay: Inhibition of bacterial IMP-1 (unknown origin) expressed in Escherichia coli EXPRESS BL21(DE3) assessed as inhibition constant by measuring rate of substrate hydrolysis at 100 uM by UV-visible spectrophotometry relative to control; procedure, shortened: as §1
[6] = test system: Bacteria; assay: Inhibition of bacterial VIM-1 (unknown origin) expressed in Escherichia coli EXPRESS BL21(DE3) assessed as inhibition constant by measuring rate of substrate hydrolysis at 100 uM by UV-visible spectrophotometry relative to control; procedure, shortened: as §1
[7] = test system: Bacteria; assay: Inhibition of bacterial VIM-4 (unknown origin) expressed in Escherichia coli EXPRESS BL21(DE3) assessed as inhibition constant by measuring rate of substrate hydrolysis at 100 uM by UV-visible spectrophotometry relative to control; procedure, shortened: as §1
[8] = test system: Klebsiella pneumoniae; assay: Antimicrobial activity against blaVIM-1-producing multidrug-resistant Klebsiella pneumoniae K47-25 clinical isolate assessed as meropenem MIC at 32 ug/ml by broth microdilution method (reference value: […] ug/ml); type: functional; settings: dose 32 µg/ml
Procedure, shortened: (§2)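 Inoculum was 5×10^4 CFU/well. Each inhibitor was present at a fixed 32 μg/mL, and MICs were also taken without inhibitor.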

[9] = test system: Klebsiella pneumoniae; assay: Antimicrobial activity against blaVIM-4-producing multidrug-resistant Klebsiella pneumoniae VA-416/02 clinical isolate assessed as meropenem MIC at 32 ug/ml by broth microdilution method (reference value: […] ug/ml); type: functional; settings: dose 32 µg/ml; procedure, shortened: as §2
[10] = test system: Pseudomonas aeruginosa; assay: Antimicrobial activity against blaVIM-2-producing multidrug-resistant Pseudomonas aeruginosa VA-182/00 clinical isolate assessed as meropenem MIC at 32 ug/ml by broth microdilution method (reference value: 128 ug/ml); type: functional; settings: dose 32 µg/ml; procedure, shortened: as §2
[11] = test system: Escherichia coli; assay: Antimicrobial activity against blaNDM-1-producing multidrug-resistant Escherichia coli SI-004 clinical isolate assessed as meropenem MIC at 32 ug/ml by broth microdilution method (reference value: 64 ug/ml)
[12] = Metabolic stability in CD-1 mouse microsomes assessed as half life at 37 degC by LC-MS/MS analysis; type: ADME, Microsome
Procedure, shortened: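 Mouse liver microsomes, mixed gender, at 37 °C for 40 min; propranolol control. Reports t1/2, intrinsic clearance and % intact compound remaining at 40 min.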

[13] = Inhibition of bacterial VIM-2 (unknown origin) expressed in Escherichia coli EXPRESS BL21(DE3) assessed as inhibition constant by measuring rate of substrate hydrolysis by UV-visible spectrophotometry; set-up: species or system Bacteria; procedure, shortened: as §1
[14] = Inhibition of bacterial NDM-1 (unknown origin) expressed in Escherichia coli EXPRESS BL21(DE3) assessed as inhibition constant by measuring rate of substrate hydrolysis by UV-visible spectrophotometry; set-up: species or system Bacteria; procedure, shortened: as §1
[15] = Inhibition of bacterial IMP-1 (unknown origin) expressed in Escherichia coli EXPRESS BL21(DE3) assessed as inhibition constant by measuring rate of substrate hydrolysis by UV-visible spectrophotometry; set-up: species or system Bacteria; procedure, shortened: as §1
[16] = test system: Bacteria; assay: Inhibition of bacterial VIM-2 (unknown origin) assessed as Zn(II) content in protein at >5 uM by overnight equilibrium dialysis
Procedure, shortened: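 VIM-2 or NDM-1 (3 μM final) in 50 mM HEPES pH 7.5 mixed with compound at 0–48 μM. Incubated 1 h on ice, then dialysed overnight at 4 °C against 50 mM HEPES pH 7.5. Zn(II) content measured by atomic absorption at 213.86 nm against a zinc standard curve. Each point averages three samples.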

| inhibition [3] | inhibition [4] | inhibition [5] | inhibition [7] | half-life [12] | Compound | Ki [1] | Ki [2] | inhibition [6] | MIC [8] | MIC [9] | MIC [10] | MIC [11] | Ki [13] | Ki [14] | Ki [15] | inhibition [16] |
| --- | --- | --- | --- | --- | --- | --- | --- | --- | --- | --- | --- | --- | --- | --- | --- | --- |
| 57% | 37% | 32% |  |  | O=C(O)[C@H](CCCn1c(-c2ccccc2)n[nH]c1=S)NCc1cccc(O)c1O | 8100 nM | 4200 nM |  |  |  |  |  |  |  |  |  |
| < 30% | < 30% | < 30% | < 30% |  | O=C(O)[C@H](CCCn1c(-c2ccccc2)n[nH]c1=S)NCc1ccccc1 |  |  |  |  |  |  |  |  |  |  |  |
| < 30% | < 30% | < 30% | 32% |  | O=C(O)[C@H](CCCn1c(-c2ccccc2)n[nH]c1=S)NCc1cc[nH]c1 | 5000 nM |  |  |  |  |  |  |  |  |  |  |
|  |  |  |  | 1.05 h | CCOC(=O)[C@H](CCc1ccccc1)N[C@@H](C)C(=O)N1CCC[C@H]1C(=O)O |  |  |  |  |  |  |  |  |  |  |  |
| < 30% | < 30% | < 30% | < 30% |  | O=C(O)[C@H](CCCn1c(-c2ccccc2)n[nH]c1=S)NCc1c[nH]c2ccccc12 |  |  |  |  |  |  |  |  |  |  |  |
| < 30% | < 30% | < 30% | < 30% |  | Cc1[nH]cnc1CN[C@@H](CCCn1c(-c2ccccc2)n[nH]c1=S)C(=O)O |  |  | 51% |  |  |  |  |  |  |  |  |
| 39% |  | 44% | < 30% |  | O=C(O)[C@H](CCCCn1c(-c2ccccc2)n[nH]c1=S)NCc1c[nH]cn1 | 1800 nM |  |  |  |  |  |  |  | 4000 nM |  |  |
|  |  |  |  |  | O=C(O)[C@H](CCCCn1c(-c2ccccc2)n[nH]c1=S)N(Cc1c[nH]cn1)Cc1c[nH]cn1 | 40 nM | 470 nM |  | 0.03 µg/mL | 0.03 µg/mL | 16 µg/mL | 0.06 µg/mL | 970 nM | 360 nM | 5000 nM |  |
|  |  |  |  |  | O=C(O)[C@@H](CCCn1c(-c2ccccc2)n[nH]c1=S)N(Cc1c[nH]cn1)Cc1c[nH]cn1 | 170 nM | 110 nM |  | 0.03 µg/mL | 0.03 µg/mL | 8 µg/mL | 0.06 µg/mL | 190 nM | 14 nM | 7400 nM | Active |
| 47% | 38% | < 30% | < 30% |  | Cn1cncc1CN[C@@H](CCCn1c(-c2ccccc2)n[nH]c1=S)C(=O)O | 9500 nM |  |  |  |  |  |  |  |  |  |  |
|  |  |  |  |  | O=C(O)[C@H](Cn1c(-c2ccccc2)n[nH]c1=S)N(Cc1c[nH]cn1)Cc1c[nH]cn1 | 880 nM | 560 nM |  | 0.03 µg/mL | 0.03 µg/mL | 16 µg/mL | 0.06 µg/mL | 1500 nM | 40 nM | 4200 nM |  |

| Compound | inhibition [3] | inhibition [4] | inhibition [5] | inhibition [7] | half-life [12] | Ki [1] | Ki [2] | inhibition [6] | MIC [8] | MIC [9] | MIC [10] | MIC [11] | Ki [13] | Ki [14] | Ki [15] | inhibition [16] |
| --- | --- | --- | --- | --- | --- | --- | --- | --- | --- | --- | --- | --- | --- | --- | --- | --- |
| O=C(O)[C@H](CCCn1c(-c2ccccc2)n[nH]c1=S)NCc1c[nH]cn1 | < 30% | 35% | < 30% | < 30% |  |  |  | 53% | 2 µg/mL | 4 µg/mL | 128 µg/mL | 64 µg/mL |  |  |  |  |
| O=C(O)[C@H](CCCn1c(-c2ccccc2)n[nH]c1=S)N(Cc1cn[nH]c1)Cc1cn[nH]c1 |  | < 30% | < 30% |  |  | 3700 nM | 290 nM |  | 2 µg/mL | 1 µg/mL | 128 µg/mL | 64 µg/mL | 2500 nM |  |  |  |
| O=C(O)[C@H](CCCn1c(-c2ccccc2)n[nH]c1=S)N(Cc1ccccc1)Cc1ccccc1 | 63% | 32% | < 30% | 64% |  |  |  | 38% | 2 µg/mL | 4 µg/mL | 128 µg/mL | 64 µg/mL |  |  |  |  |

From ChEMBL document CHEMBL5236609, “Optimization of 1,2,4-Triazole-3-thiones toward Broad-Spectrum Metallo-β-lactamase Inhibitors Showing Potent Synergistic Activity on VIM- and NDM-1-Producing Clinical Isolates” (J Med Chem, 2022)
